# Source: ChEMBL document CHEMBL1123055, “Preparation of biologically active ristocetin derivatives: replacements of the 1'-amino group” (J Med Chem, 1985)
# Experiments:
# [1] = Association constant was evaluated towards synthetic peptidoglycan analogue Ac2-Lys-D-Ala-D-Ala; assay type: ADME
# Method in brief: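 Differential UV spectroscopy in tandem cells, 2 cm total path. Antibiotic at 50 μg/mL in 20 mM sodium citrate buffer pH 5.1, with 10% methanol for poorly water-soluble compounds. Ac2-Lys-D-Ala-D-Ala peptide added stepwise. Absorbance change followed at the wavelength of maximal change, and the association constant K_A derived from it.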
# Streptococcus pyogenes = experiment: The antibacterial activity was evaluated as minimal inhibitory concentration (MIC) against Streptococcus pyogenes C203; assay type: functional
# Method in brief: (§1)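 Twofold agar dilution of compound in 10 mL brain heart infusion agar. Organisms grown 24 h, diluted 1/100, inoculum applied by multipoint replicator. Plates incubated at 35 °C (24 h per table footnote; 25 h per methods). MIC read as lowest inhibiting concentration, μg/mL. Ristocetin run as standard.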
# Staphylococcus aureus = experiment: The antibacterial activity was evaluated as minimal inhibitory concentration (MIC) against Staphylococcus aureus Smith; assay type: functional; method in brief: as §1
# [2] = system: Staphylococcus epidermidis; experiment: The antibacterial activity was evaluated as minimal inhibitory concentration (MIC) against Staphylococcus epidermis 3519; assay type: functional; method in brief: as §1
# Enterococcus faecalis = experiment: The antibacterial activity was evaluated as minimal inhibitory concentration (MIC) against Streptococcus faecalis 10541; assay type: functional; method in brief: as §1
K A [1] [M⁻¹],MIC (Streptococcus pyogenes) [µg/mL],MIC (Staphylococcus aureus) [µg/mL],MIC [2] [µg/mL],MIC (Enterococcus faecalis) [µg/mL],SMILES
960000,1.56,3.1,3.1,3.1,COC(=O)[C@H]1NC(=O)C2NC(=O)[C@H](NC(=O)[C@@H]3NC(=O)[C@H]4NC(=O)[C@H](NC(=O)/C(=N/O)c5ccc(O)c(c5)Oc5cc4cc(O)c5C)[C@H](O)c4ccc(cc4)Oc4cc3cc(c4O)Oc3ccc(cc3)C2O)c2ccc(O)c(c2)-c2c(O)cc(O)cc21 (stereo not given in full)
600000,1.56,12.5,25,6.2,COC(=O)[C@H]1NC(=O)[C@H]2NC(=O)[C@H](NC(=O)[C@@H]3NC(=O)[C@H]4NC(=O)[C@H](NC(=O)[C@H](N)c5ccc(O)c(c5)Oc5cc4cc(O)c5C)[C@H](O)c4ccc(cc4)Oc4cc3cc(c4O[C@H]3O[C@H](CO[C@H]4O[C@H](C)[C@@H](O)[C@@H](O)[C@@H]4O)[C@H](O)[C@H](O)[C@H]3O[C@H]3O[C@@H](CO)[C@@H](O)[C@@H](O)[C@H]3O[C@H]3OC[C@@H](O)[C@@H](O)[C@H]3O)Oc3ccc(cc3)[C@H]2O[C@@H]2C[C@@H](N)[C@@H](O)[C@@H](C)O2)c2ccc(O)c(c2)-c2c(O[C@@H]3O[C@H](CO)[C@@H](O)[C@@H](O)[C@@H]3O)cc(O)cc21
670000,3.1,3.1,3.1,3.1,COC(=O)[C@H]1NC(=O)C2NC(=O)[C@H](NC(=O)[C@@H]3NC(=O)[C@H]4NC(=O)[C@H](NC(=O)[C@@H](N)c5ccc(O)c(c5)Oc5cc4cc(O)c5C)[C@H](O)c4ccc(cc4)Oc4cc3cc(c4O)Oc3ccc(cc3)C2O)c2ccc(O)c(c2)-c2c(O)cc(O)cc21 (stereo not given in full)
140000,3.1,6.2,6.2,6.2,COC(=O)[C@H]1NC(=O)C2NC(=O)[C@H](NC(=O)[C@@H]3NC(=O)[C@H]4NC(=O)[C@H](NC(=O)[C@@H](NC(C)=O)c5ccc(O)c(c5)Oc5cc4cc(O)c5C)[C@H](O)c4ccc(cc4)Oc4cc3cc(c4O)Oc3ccc(cc3)C2O)c2ccc(O)c(c2)-c2c(O)cc(O)cc21 (stereo not given in full)
560000,3.1,6.2,12.5,12.5,COC(=O)[C@H]1NC(=O)C2NC(=O)[C@H](NC(=O)[C@@H]3NC(=O)[C@H]4NC(=O)[C@H](NC(=O)C(=O)c5ccc(O)c(c5)Oc5cc4cc(O)c5C)[C@H](O)c4ccc(cc4)Oc4cc3cc(c4O)Oc3ccc(cc3)C2O)c2ccc(O)c(c2)-c2c(O)cc(O)cc21 (stereo not given in full)
20000,25,25,50,50,COC(=O)[C@H]1NC(=O)C2NC(=O)[C@H](NC(=O)[C@@H]3NC(=O)[C@H]4NC(=O)[C@H](NC(=O)[C@H](N)c5ccc(O)c(c5)Oc5cc4cc(O)c5C)[C@H](O)c4ccc(cc4)Oc4cc3cc(c4O)Oc3ccc(cc3)C2O)c2ccc(O)c(c2)-c2c(O)cc(O)cc21 (stereo not given in full)
150000,6.2,12.5,12.5,6.2,COC(=O)[C@H]1NC(=O)C2NC(=O)[C@H](NC(=O)[C@@H]3NC(=O)[C@H]4NC(=O)[C@H](NC(=O)[C@H](O)c5ccc(O)c(c5)Oc5cc4cc(O)c5C)[C@H](O)c4ccc(cc4)Oc4cc3cc(c4O)Oc3ccc(cc3)C2O)c2ccc(O)c(c2)-c2c(O)cc(O)cc21 (stereo not given in full)
